The text below walks through data of ChEMBL document CHEMBL3826936, “Alkyne-substituted diminazene as G-quadruplex binders with anticancer activities” (Eur J Med Chem, 2016).

Series [1] in a line: Binding affinity to 5'-FAM/3'-TAMRA labeled 26-mer duplex DNA (unknown origin) assessed as change in melting temperature at 4 uM after 12 hrs by TR-FRET assay. On the technique in general: TR-FRET usually uses a lanthanide donor and a delayed reading to cut background.
The nature of series [2]: Binding affinity to 5'-FAM/3'-TAMRA labeled F21T 21-mer G-quadruplex DNA (unknown origin) assessed as change in melting temperature at 4 uM after 12 hrs by TR-FRET assay. Summed up: (§1)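 Dual-labeled FAM/TAMRA oligos diluted to 800 nM in 60 mM potassium cacodylate (pH 7.2), annealed 10 min at 85 °C and cooled to room temperature. Mixed 1:1 with ligand at […] in the same buffer. Equilibrated at least 12 h at 4 °C. ΔT1/2 taken as melting temperature with minus without ligand, in triplicate, averaged.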

Series [3] can be described thus: Binding affinity to 5'-FAM/3'-TAMRA labeled c-kit2 26-mer G-quadruplex DNA (unknown origin) assessed as change in melting temperature at 4 uM after 12 hrs by TR-FRET assay. A digest of the protocol: as §1
Series [4] can be described thus: Binding affinity to wild type c-MYC 24-mer G-quadruplex DNA (unknown origin) at 4:1 ligand:DNA molar ratio by isothermal titration calorimetry. A general note: ITC needs no label: the signal is the heat of the interaction.
Series [5] can be described thus: Binding affinity to 5'-FAM/3'-TAMRA labeled c-MYC 22-mer G-quadruplex DNA (unknown origin) assessed as change in melting temperature at 4 uM after 12 hrs by TR-FRET assay. A digest of the protocol:
as §1

Series [6] is described as follows: Antiproliferative activity against human PC3 cells after 72 hrs by WST-1 assay. It is filed as functional. The following applies: PC-3, 72 h. Summed up: (§2)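 Cells seeded in 96-well plates the afternoon before treatment, at numbers keeping them in log-phase growth; about 18 h later, compounds semi-serially diluted in DMSO then growth medium and added. Incubation 72 h, then WST-1 added and plates read after 4 more hours at 37 °C. GI50 derived from curve fits; viability expressed relative to DMSO control.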
In general terms: Tetrazolium assays rely on reduction of a dye to a coloured formazan, in cell work by metabolically active cells.

Series [7] deals with MDA-MB-231. Kind of series: Antiproliferative activity against human MDA-MB-231 cells after 72 hrs by WST-1 assay. It is filed as functional. The following applies: MDA-MB-231, 72 h. Summed up:
as §2

The nature of series [8]: Antiproliferative activity against human OVCAR3 cells after 72 hrs by WST-1 assay. The format is functional. The following applies: OVCAR-3, 72 h. Summed up:
as §2

Series [9] can be described thus: Binding affinity to 5'-FAM/3'-TAMRA labeled k-RAS21R 21-mer G-quadruplex DNA (unknown origin) assessed as change in melting temperature at 4 uM after 12 hrs by TR-FRET assay. A digest of the protocol: as §1
The nature of series [10]: Binding affinity to 5'-FAM/3'-TAMRA labeled c-MYC 22-mer G-quadruplex DNA (unknown origin) at 4 uM in presence of 26-mer duplex DNA by TR-FRET assay.
Series [11] is described as follows: Antiproliferative activity against human PC3 cells assessed as cell viability at 20 uM after 72 hrs by WST-1 assay relative to control. It is filed as functional. The following applies: PC-3, 72 h, read-out: Activity. A digest of the protocol: as §2
A short description of series [12]: Antiproliferative activity against human OVCAR3 cells assessed as cell viability at 20 uM after 72 hrs by WST-1 assay relative to control. It is filed as functional. The following applies: OVCAR-3, 72 h, read-out: Activity. A digest of the protocol: as §2
Series [13] concerns MDA-MB-231. Kind of series: Antiproliferative activity against human MDA-MB-231 cells assessed as cell viability at 20 uM after 72 hrs by WST-1 assay relative to control. It is filed as functional. The following applies: MDA-MB-231, 72 h, read-out: Activity. Summed up:
as §2

Series [14] can be described thus: Antiproliferative activity against human MCR5A cells after 72 hrs by WST-1 assay. It is filed as cell-based. A digest of the protocol:
(§3)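 Cells seeded the afternoon before treatment at densities giving log-phase growth; about 18 h later compounds, semi-serially diluted in DMSO then growth medium, were added. After 72 h WST-1 was added, with a further 4 h at 37 °C before plate reading. GI50 values were calculated from the curves. NBM was grown in RPMI; MCR5A was handled per ATCC.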

Series [15] in a line: Antiproliferative activity against human bone marrow cells after 72 hrs by WST-1 assay. The format is cell-based, Bone marrow cell. A digest of the protocol: as §3

Active and inactive are the calls of the source. The rule behind the calls is not given here.

For orientation: ΔTm means the change in melting temperature against a reference sample. The term GI50 denotes the concentration at which growth is held to half of that of the control. Higher therefore signals less potent growth inhibition. `C#Cc1cccc(N/N=N/c2ccc(C(=N)N)cc2)c1`: the ΔTm is below 5 °C in series [1]; below 5 °C in [2]; 5.48 °C in series [3]; 8.2 °C in series [5]; 7.1 °C in series [9]. Further, the result in [4] was Active. Moreover, the concentration for 50% growth inhibition (GI50) was determined as 18 µM in series [6], 20.5 µM in the series on MDA-MB-231 [7] and 16.8 µM in [8].

As to `N=C(N)c1ccc(/N=N/Nc2cccc(C#Cc3ccccc3)c2)cc1`, the ΔTm was below 5 °C in series [1]; below 5 °C in series [2]; 6.4 °C in series [3]; 7.1 °C in series [5]; 3.7 °C in series [9]. Moreover, the GI50 was determined as 5.8 µM in [6], 9.5 µM in the series with MDA-MB-231 [7] and 6.5 µM in series [8]. Further, the result in [10] was inactive.

On to `N=C(N)c1ccc(/N=N/Nc2ccncc2)cc1`, for which the thermal shift (ΔTm) in series [1] was below 5 °C; in series [2] it was below 5 °C; in series [3] it was 6.58 °C; in series [5] it was 6.1 °C; in [9] it was 4.3 °C. In addition, the viability at 20 µM (in [11]; in series [12]; with MDA-MB-231 [13]) was at least 75% in each case. Besides, in series [10], the outcome was inactive.

In the case of `N=C(N)c1ccc(/N=N/Nc2ccccc2C#Cc2ccccc2)cc1`, the ΔTm in [1] is below 5 °C; in series [2], below 5 °C; in series [3] it was 5.12 °C; in [5] it was 6.4 °C; in series [9], 1.8 °C. In addition, the GI50 in [6] was found to be 5.3 µM; with MDA-MB-231 [7], 5.1 µM; in [8], 8.1 µM. Also, in series [10], the result was inactive.

With `N#Cc1cccc(N/N=N/c2ccc(C(=N)N)cc2)c1`, the ΔTm in series [1] was below 5 °C; in series [2], below 5 °C; in [3], 6.22 °C; in [5], 6.2 °C; in series [9], 2.2 °C. The viability at 20 µM (in series [11]; in [12]; with MDA-MB-231 [13]) was at least 75% each time.

As to `C[n+]1ccc(-c2c3nc(c(-c4cc[n+](C)cc4)c4ccc([nH]4)c(-c4cc[n+](C)cc4)c4nc(c(-c5cc[n+](C)cc5)c5ccc2[nH]5)C=C4)C=C3)cc1`, the 50% growth inhibitory concentration (GI50) at 72 h in series [14] came out at 15.2 µM; in series [15], 16.8 µM. The GI50 in series [6] was found to be 14 µM; in the series on MDA-MB-231 [7] it was 14.3 µM; in series [8] it was 14.6 µM.

Regarding `C#Cc1ccccc1N/N=N/c1ccc(C(=N)N)cc1`, the thermal shift (ΔTm) was below 5 °C in [1]; below 5 °C in series [2]; 7.68 °C in series [3]; 7 °C in series [5]; 4.2 °C in series [9]. Further, the outcome in series [4] was Active. In addition, the results for the GI50 (in series [6]; with MDA-MB-231 [7]; in series [8]) were above 50 µM, 23.2 µM and above 25 µM, respectively.

Take `COc1ccc(C#Cc2cccc(N/N=N/c3ccc(C(=N)N)cc3)c2)cc1`: the ΔTm was below 5 °C in series [1]; below 5 °C in series [2]; 5.48 °C in series [3]; 7.3 °C in series [5]; 2.6 °C in series [9]. Also, the concentration for 50% growth inhibition (GI50) in series [6] is 5 µM; in the series on MDA-MB-231 [7], 5.5 µM; in [8] it was 5.2 µM. Also, the outcome in series [10] was inactive.

As to `N#Cc1ccc(N/N=N/c2ccc(C(=N)N)cc2)cc1`, the ΔTm in series [1] is below 5 °C; in [2], 5.1 °C; in series [3], 5.3 °C; in series [5] it was 9.7 °C; in series [9], 8.2 °C. Besides, the viability at 20 µM (in series [11]; in [12]; with MDA-MB-231 [13]) was at least 75% each time.

For `N=C(N)c1ccc(N)cc1`, the viability at 20 µM (in [11]; in [12]; with MDA-MB-231 [13]) was at least 75% each time.

As for `N=C(N)c1ccc(/N=N/Nc2ccccc2)cc1`, the shift in melting temperature (ΔTm) in [1] is below 5 °C; in [2] it was below 5 °C; in series [3], 6.4 °C; in [5], 7.1 °C; in series [9], 6.4 °C. Also, the viability at 20 µM (in series [11]; in series [12]; in the series with MDA-MB-231 [13]) was at least 75% in each case.

In the case of `N=C(N)c1ccc(/N=N/Nc2cccc(C#Cc3ccccn3)c2)cc1`, the thermal shift (ΔTm) in series [1] is below 5 °C; in [2], 7.3 °C; in series [3] it was 8.04 °C; in series [5] it was 9.7 °C; in [9] it was 13.2 °C. For the same compound, the concentration for 50% growth inhibition (GI50) in series [6] turned out to be 10.4 µM; with MDA-MB-231 [7], 14.4 µM; in series [8], 10.7 µM. Besides, the outcome in series [10] was inactive.

Take `N=C(N)c1ccc(/N=N/Nc2cccc(-c3ccccc3)c2)cc1`: the ΔTm was below 5 °C in series [1]; below 5 °C in series [2]; 5.48 °C in series [3]; 8.8 °C in [5]; 15 °C in [9]. The viability at 20 µM (in [11]; in [12]; in the series with MDA-MB-231 [13]) was at least 75% each time.

As to `C#Cc1ccc(N/N=N/c2ccc(C(=N)N)cc2)cc1`, the ΔTm was below 5 °C in series [1]; below 5 °C in series [2]; 5.3 °C in series [3]; 6.6 °C in series [5]; 4.2 °C in [9]. Besides, the GI50 in series [6] was determined as 22.5 µM; in the series with MDA-MB-231 [7], 30.2 µM; in series [8] it was 11.8 µM.

For `Nc1cccc(C#Cc2ccc(F)cc2)c1`, the viability at 20 µM (in series [11]; in [12]; in the series on MDA-MB-231 [13]) was at least 75% each time.
